Tested on: HEK-293T
Assay: Multiplex assay against HEK293T;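 as to Population Tubulin-Different-Phenotype (%): share of the cells with healthy nuclei that show this phenotype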
Type: toxicity, cell-based
Conditions: human
Summary of the method: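 Per cents of healthy-nucleus cells form the tubulin, mitochondrial-mass and membrane-permeability phenotype values. Live cells were stained at seeding with Hoechst33342, BioTracker Green Microtubule Cytoskeleton Dye, MitoTracker Red and Annexin V Alexa Fluor 680. After compound addition they were imaged on a CQ1 microscope at 37°C and 5% CO2, and CellPathfinder machine-learning gating split them into Hoechst high-intensity objects or normal cells, normal cells into healthy, pyknosed or fragmented nuclei, and pyknosed cells into mitotic or apoptotic.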

[1] = 12 h, 1 µM, compound concentration 1 uM, replicate 1
[2] = 12 h, 1 µM, compound concentration 1 uM, replicate 2
[3] = 12 h, 10 µM, compound concentration 10 uM, replicate 1
[4] = 12 h, 10 µM, compound concentration 10 uM, replicate 2
[5] = 24 h, 1 µM, compound concentration 1 uM, replicate 1
[6] = 24 h, 1 µM, compound concentration 1 uM, replicate 2
[7] = 24 h, 10 µM, compound concentration 10 uM, replicate 1
[8] = 24 h, 10 µM, compound concentration 10 uM, replicate 2
[9] = 48 h, 1 µM, compound concentration 1 uM, replicate 1
[10] = 48 h, 1 µM, compound concentration 1 uM, replicate 2
[11] = 48 h, 10 µM, compound concentration 10 uM, replicate 1
[12] = 48 h, 10 µM, compound concentration 10 uM, replicate 2

S=C(NCCCc1c[nH]cn1)NCCCN(Cc1ccc(Cl)c(Cl)c1)c1ccc(Br)cn1
Population Apoptotic (%) [1]: 47%
Population Fragmented Nuclei (%) [1]: 8%
Population Healthy Nuclei (%) [1]: 41%
Population Hoechst High Intensity Objects (%) [1]: 11%
Population Membrane Permeable-Phenotype (%) [1]: 4%
Population Mitochondria Different-Phenotype (%) [1]: 83%
Population Mitotic Cells (%) [1]: 52%
Population Normal (%) [1]: 88%
Population Pyknosed Nuclei (%) [1]: 49%
Population Tubulin-Different-Phenotype (%) [1]: 67%
Total Cell Count [1]: 310
Population Apoptotic (%) [2]: 19%
Population Fragmented Nuclei (%) [2]: 5%
Population Healthy Nuclei (%) [2]: 44%
Population Hoechst High Intensity Objects (%) [2]: 3%
Population Membrane Permeable-Phenotype (%) [2]: 22%
Population Mitochondria Different-Phenotype (%) [2]: 29%
Population Mitotic Cells (%) [2]: 80%
Population Normal (%) [2]: 96%
Population Pyknosed Nuclei (%) [2]: 50%
Population Tubulin-Different-Phenotype (%) [2]: 54%
Total Cell Count [2]: 240
Population Apoptotic (%) [3]: 88%
Population Fragmented Nuclei (%) [3]: 6%
Population Healthy Nuclei (%) [3]: 2%
Population Hoechst High Intensity Objects (%) [3]: 13%
Population Membrane Permeable-Phenotype (%) [3]: 22%
Population Mitochondria Different-Phenotype (%) [3]: 66%
Population Mitotic Cells (%) [3]: 11%
Population Normal (%) [3]: 86%
Population Tubulin-Different-Phenotype (%) [3]: 77%
Total Cell Count [3]: 356
Population Apoptotic (%) [4]: 84%
Population Fragmented Nuclei (%) [4]: 5%
Population Healthy Nuclei (%) [4]: 3%
Population Hoechst High Intensity Objects (%) [4]: 6%
Population Membrane Permeable-Phenotype (%) [4]: 37%
Population Mitochondria Different-Phenotype (%) [4]: 50%
Population Mitotic Cells (%) [4]: 15%
Population Normal (%) [4]: 93%
Population Pyknosed Nuclei (%) [4]: 90%
Population Tubulin-Different-Phenotype (%) [4]: 100%
Total Cell Count [4]: 220
Population Apoptotic (%) [5]: 61%
Population Fragmented Nuclei (%) [5]: 13%
Population Healthy Nuclei (%) [5]: 31%
Population Hoechst High Intensity Objects (%) [5]: 15%
Population Membrane Permeable-Phenotype (%) [5]: 8%
Population Mitochondria Different-Phenotype (%) [5]: 73%
Population Mitotic Cells (%) [5]: 38%
Population Normal (%) [5]: 84%
Population Tubulin-Different-Phenotype (%) [5]: 73%
Total Cell Count [5]: 308
Population Apoptotic (%) [6]: 20%
Population Fragmented Nuclei (%) [6]: 4%
Population Healthy Nuclei (%) [6]: 40%
Population Hoechst High Intensity Objects (%) [6]: 6%
Population Membrane Permeable-Phenotype (%) [6]: 28%
Population Mitochondria Different-Phenotype (%) [6]: 17%
Population Mitotic Cells (%) [6]: 79%
Population Normal (%) [6]: 93%
Population Pyknosed Nuclei (%) [6]: 54%
Population Tubulin-Different-Phenotype (%) [6]: 52%
Total Cell Count [6]: 239
Population Apoptotic (%) [7]: 82%
Population Fragmented Nuclei (%) [7]: 8%
Population Healthy Nuclei (%) [7]: 2%
Population Hoechst High Intensity Objects (%) [7]: 14%
Population Mitochondria Different-Phenotype (%) [7]: 85%
Population Mitotic Cells (%) [7]: 17%
Population Normal (%) [7]: 85%
Population Pyknosed Nuclei (%) [7]: 89%
Total Cell Count [7]: 366
Population Apoptotic (%) [8]: 81%
Population Fragmented Nuclei (%) [8]: 7%
Population Healthy Nuclei (%) [8]: 4%
Population Hoechst High Intensity Objects (%) [8]: 12%
Population Membrane Permeable-Phenotype (%) [8]: 0%
Population Mitochondria Different-Phenotype (%) [8]: 22%
Population Mitotic Cells (%) [8]: 18%
Population Normal (%) [8]: 87%
Population Pyknosed Nuclei (%) [8]: 87%
Population Tubulin-Different-Phenotype (%) [8]: 100%
Total Cell Count [8]: 231
Population Apoptotic (%) [9]: 49%
Population Fragmented Nuclei (%) [9]: 19%
Population Healthy Nuclei (%) [9]: 4%
Population Hoechst High Intensity Objects (%) [9]: 23%
Population Membrane Permeable-Phenotype (%) [9]: 41%
Population Mitochondria Different-Phenotype (%) [9]: 50%
Population Mitotic Cells (%) [9]: 50%
Population Normal (%) [9]: 76%
Population Pyknosed Nuclei (%) [9]: 75%
Population Tubulin-Different-Phenotype (%) [9]: 83%
Total Cell Count [9]: 320
Population Apoptotic (%) [10]: 35%
Population Fragmented Nuclei (%) [10]: 5%
Population Healthy Nuclei (%) [10]: 26%
Population Hoechst High Intensity Objects (%) [10]: 13%
Population Membrane Permeable-Phenotype (%) [10]: 33%
Population Mitochondria Different-Phenotype (%) [10]: 20%
Population Mitotic Cells (%) [10]: 64%
Population Normal (%) [10]: 86%
Population Pyknosed Nuclei (%) [10]: 67%
Population Tubulin-Different-Phenotype (%) [10]: 53%
Total Cell Count [10]: 234
Population Apoptotic (%) [11]: 71%
Population Fragmented Nuclei (%) [11]: 11%
Population Healthy Nuclei (%) [11]: 0%
Population Hoechst High Intensity Objects (%) [11]: 17%
Population Membrane Permeable-Phenotype (%) [11]: 0%
Population Mitochondria Different-Phenotype (%) [11]: 100%
Population Mitotic Cells (%) [11]: 28%
Population Normal (%) [11]: 82%
Population Pyknosed Nuclei (%) [11]: 87%
Total Cell Count [11]: 369
Population Apoptotic (%) [12]: 87%
Population Fragmented Nuclei (%) [12]: 15%
Population Healthy Nuclei (%) [12]: 9%
Population Hoechst High Intensity Objects (%) [12]: 9%
Population Membrane Permeable-Phenotype (%) [12]: 5%
Population Mitochondria Different-Phenotype (%) [12]: 75%
Population Mitotic Cells (%) [12]: 12%
Population Normal (%) [12]: 90%
Population Pyknosed Nuclei (%) [12]: 74%
Population Tubulin-Different-Phenotype (%) [12]: 100%
Total Cell Count [12]: 230

Cc1ccc2nc(NCCN)c3ncc(C)n3c2c1.O=C(O)C(F)(F)F.O=C(O)C(F)(F)F
Population Apoptotic (%) [1]: 29%
Population Fragmented Nuclei (%) [1]: 14%
Population Healthy Nuclei (%) [1]: 67%
Population Hoechst High Intensity Objects (%) [1]: 13%
Population Membrane Permeable-Phenotype (%) [1]: 6%
Population Mitochondria Different-Phenotype (%) [1]: 2%
Population Mitotic Cells (%) [1]: 70%
Population Normal (%) [1]: 86%
Population Pyknosed Nuclei (%) [1]: 18%
Population Tubulin-Different-Phenotype (%) [1]: 3%
Total Cell Count [1]: 581
Population Apoptotic (%) [2]: 14%
Population Fragmented Nuclei (%) [2]: 10%
Population Healthy Nuclei (%) [2]: 85%
Population Hoechst High Intensity Objects (%) [2]: 2%
Population Membrane Permeable-Phenotype (%) [2]: 1%
Population Mitochondria Different-Phenotype (%) [2]: 9%
Population Mitotic Cells (%) [2]: 85%
Population Normal (%) [2]: 97%
Population Pyknosed Nuclei (%) [2]: 3%
Population Tubulin-Different-Phenotype (%) [2]: 5%
Total Cell Count [2]: 1754
Population Apoptotic (%) [3]: 25%
Population Fragmented Nuclei (%) [3]: 13%
Population Healthy Nuclei (%) [3]: 58%
Population Hoechst High Intensity Objects (%) [3]: 14%
Population Membrane Permeable-Phenotype (%) [3]: 5%
Population Mitochondria Different-Phenotype (%) [3]: 14%
Population Mitotic Cells (%) [3]: 75%
Population Normal (%) [3]: 85%
Population Pyknosed Nuclei (%) [3]: 27%
Population Tubulin-Different-Phenotype (%) [3]: 14%
Total Cell Count [3]: 591
Population Apoptotic (%) [4]: 26%
Population Fragmented Nuclei (%) [4]: 5%
Population Healthy Nuclei (%) [4]: 83%
Population Hoechst High Intensity Objects (%) [4]: 5%
Population Membrane Permeable-Phenotype (%) [4]: 1%
Population Mitochondria Different-Phenotype (%) [4]: 27%
Population Mitotic Cells (%) [4]: 73%
Population Normal (%) [4]: 94%
Population Pyknosed Nuclei (%) [4]: 10%
Population Tubulin-Different-Phenotype (%) [4]: 19%
Total Cell Count [4]: 1004
Population Apoptotic (%) [5]: 35%
Population Fragmented Nuclei (%) [5]: 14%
Population Healthy Nuclei (%) [5]: 76%
Population Hoechst High Intensity Objects (%) [5]: 6%
Population Membrane Permeable-Phenotype (%) [5]: 5%
Population Mitochondria Different-Phenotype (%) [5]: 3%
Population Mitotic Cells (%) [5]: 64%
Population Normal (%) [5]: 93%
Population Pyknosed Nuclei (%) [5]: 8%
Population Tubulin-Different-Phenotype (%) [5]: 6%
Total Cell Count [5]: 670
Population Apoptotic (%) [6]: 5%
Population Fragmented Nuclei (%) [6]: 30%
Population Healthy Nuclei (%) [6]: 67%
Population Hoechst High Intensity Objects (%) [6]: 3%
Population Membrane Permeable-Phenotype (%) [6]: 4%
Population Mitochondria Different-Phenotype (%) [6]: 1%
Population Mitotic Cells (%) [6]: 94%
Population Normal (%) [6]: 96%
Population Pyknosed Nuclei (%) [6]: 1%
Total Cell Count [6]: 2957
Population Apoptotic (%) [7]: 38%
Population Fragmented Nuclei (%) [7]: 14%
Population Healthy Nuclei (%) [7]: 60%
Population Hoechst High Intensity Objects (%) [7]: 20%
Population Membrane Permeable-Phenotype (%) [7]: 6%
Population Mitochondria Different-Phenotype (%) [7]: 18%
Population Mitotic Cells (%) [7]: 61%
Population Normal (%) [7]: 79%
Population Pyknosed Nuclei (%) [7]: 25%
Population Tubulin-Different-Phenotype (%) [7]: 12%
Total Cell Count [7]: 482
Population Apoptotic (%) [8]: 44%
Population Fragmented Nuclei (%) [8]: 7%
Population Healthy Nuclei (%) [8]: 85%
Population Hoechst High Intensity Objects (%) [8]: 10%
Population Membrane Permeable-Phenotype (%) [8]: 1%
Population Mitochondria Different-Phenotype (%) [8]: 27%
Population Mitotic Cells (%) [8]: 55%
Population Normal (%) [8]: 89%
Population Pyknosed Nuclei (%) [8]: 6%
Population Tubulin-Different-Phenotype (%) [8]: 19%
Total Cell Count [8]: 858

Reference: ChEMBL document CHEMBL4689842, “EUbOPEN Chemogenomics Library wave 1” (2021)
